Columns and labels:
Canis familiaris = test: Tested in anesthetized dog for its inotropic activity after intravenous administration; type: functional; settings: Canis lupus familiaris
In short: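 Mongrel dogs of either sex (7-14 kg), anesthetized with sodium pentobarbital (35 mg/kg iv). Dosing was via a femoral vein cannula. Contractility was measured by a Walton-Brodie strain-gauge arch on the right ventricle (tension 50 g); heart rate by cardiometer; lead II ECG. Doses of 0.01 to 8.0 mg/kg iv were given in increasing steps at 5-min intervals. Peak responses are reported as mean ± SEM (n = 4) or mean ± range (n = 2).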

Felis catus = organism: Felis catus; test: Inotropic activity in cat papillary muscle at 10e-5 M expressed as percent of control; type: functional
In short: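 Isolated-tissue bath preparation with contractions recorded on a polygraph. Compounds were dissolved in DMSO and added cumulatively, each concentration being allowed to produce its maximal response before the next higher one was added.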

Structure (SMILES) | ED50 (Canis familiaris) [mg/kg] | Inotropic activity (% of control) (Felis catus) [%]
COc1cc([S+](C)[O-])ccc1-c1nc2cnccc2[nH]1 (stereo not drawn) [ISOMAZOLE] | 0.03 | 172
COc1cc([S+](C)[O-])ccc1-c1cn2ccncc2n1 (stereo not drawn) | 0.1 | 161
COc1ccc(-c2cn3cccnc3n2)c(OC)c1 | – | 136
COc1cc([S+](C)[O-])ccc1-c1nc2cccnc2[nH]1 (stereo not drawn) [SULMAZOLE] | – | 112
COc1cc(SC)ccc1-c1nc2cc[nH]cc-2n1 | 0.2 | 143
COc1ccc(-c2nc3cc[nH]cc-3n2)c(OC)c1 | 0.3 | 158
COc1ccc(-c2cn3ccccc3n2)c(OC)c1 | – | 98
COc1ccc(-c2cn3ccncc3n2)c(OC)c1 | 0.7 | 145
COc1ccc(-c2nc3ccc[nH]c-3n2)c(OC)c1 | – | 146
COc1cc(S(C)(=O)=O)ccc1-c1cn2ccncc2n1 | 0.02 | 180
COc1cc(S(C)(=O)=O)ccc1-c1nc2ccncc2[nH]1 | 0.02 | 176
COc1ccc(-c2cn3cnccc3n2)c(OC)c1 | – | 114
COc1ccc(-c2cn3ncccc3n2)c(OC)c1 | – | 115
COc1ccc(-c2cn3nccnc3n2)c(OC)c1 | – | 130
COc1cc(SC)ccc1-c1cn2ccncc2n1 | 0.5 | 140
